Laboratory results published in PubChem BioAssay.
Records with an inconclusive call do not appear.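 Rule for the calls, unless noted: active = cell viability at or below a set limit in both duplicate runs, the limit being the all-compound median minus 4 SD (cut at about 23% in these data, passing the limit was not always enough); inconclusive = no clear call, values can overlap the other calls; inactive = the rest.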

Columns and labels:
[1] = S. cerevisiae growth inhibition in permissive medium (OD615), pilot counter-assay for S. cerevisiae lifespan shortening project, permissive growth control (AID 705;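 active = growth inhibition above 25% in both replicates, a cutoff set 3 SD above the mean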); conditions: OD615, 24 h, at 10 µM, stronger effect = higher value
How it was run: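 System: S. cerevisiae with engineered DeaD lifespan system. Medium: SC raffinose/galactose permissive medium. Doses: single compound dose of 10 µM, 0.25% DMSO final. Schedule: 24 h exposure, 30 °C. Measured by: OD615 turbidity read. Read-out: growth inhibition.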

[2] = S. cerevisiae growth inhibition in restrictive medium, OD615, pilot screen, restrictive growth control, yeast lifespan reduction project (AID 706;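 active = growth inhibition above a set limit, 3 SD over mean compound inhibition, in both replicates, cut at about 43% in these data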;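 note: modified DeaD lifespan yeast strain shifted to restrictive glucose medium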); conditions: OD615, 48 h, at 10 µM, stronger effect = higher value
How it was run: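 Assay system – genetically modified Saccharomyces cerevisiae, DeaD replicative lifespan assay strain · Medium – CSMM-D glucose medium · Doses – 10 µM compound, 0.25% DMSO · Times – 4 h pre-incubation, 48 h exposure at 30 °C · Signal – optical density at 615 nm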

[3] = doxorubicin toxicity protection in MRP-1 cells – H69AR cells, CellTiter-Glo, duplicate, MRP-1 activator project, pilot screen (AID 807;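 active = viability increase at or above a cutoff of the median across tested compounds plus 3 SD, cut at about 8.5% in these data, passing the limit was not always enough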;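 note: compound pretreatment 18-22 h then 72 h combined with doxorubicin; 0% = doxorubicin alone and 100% = vehicle without doxorubicin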); conditions: H69AR viability with doxorubicin, CellTiter-Glo luminescence; at 10 µM; stronger effect = higher value
[4] = viability of HCT116 without oncogenic beta-catenin – human colon tumor cells, pilot screen (AID 823); conditions: HCT116 beta-catenin knockout viability, CellTiter-Glo, 60 h; at 10 µM; stronger effect = lower value;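 note: 0% = wells killed by 20 µM Hyamine and 100% = untreated DMSO cell wells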
[5] = viability of PTEN-null HCT116 cells – cell-based, HCT116 clonal line, CellTiter-Glo, pilot screen (AID 824;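 active = viability at or below 27.92% in each of two runs, the all-compound median minus 4 SD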;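 note: 0% = 20 µM Hyamine control and 100% = vehicle cell control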); conditions: HCT116 PTEN-deleted viability, 60 h, at 10 µM, stronger effect = lower value
[6] = RAM pathway blockade in budding yeast – dse1pr::URA3 reporter, 5-FOA selection, pilot screen (AID 869;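 active = inhibition over a set limit, the all-compound mean plus 3 SD, in both replicate runs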;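 note: 0% = DMSO wells with no growth and 100% = 10 µM 1-NA-PP1 with full growth; RAM network block rescues cells from 5-FOA so hits raise OD615 growth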); conditions: S. cerevisiae dse1pr::URA3 5-FOA growth, OD615, 2 d; at 10 µM; stronger effect = higher value; strain carries analog-sensitive mutant Cbk1 kinase
[7] = RAM signaling pathway blockade in yeast – S. cerevisiae, Pdr1DBD-CYC8 efflux-inhibited sensitized strain, primary screen (AID 1298;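 active = RAM network inhibition above 8.4% in each of two replicates, 3 SD over the compound average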;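 note: 0% = DMSO untreated cells without growth and 100% = 10 µM 1-NA-PP1 full growth; higher means more yeast growth rescued from 5-FOA killing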); conditions: S. cerevisiae cbk1-as DSE1-URA3 strain, 5-FOA growth OD615, 2 d; at 50 µM; stronger effect = higher value

COc1cc(S(=O)(=O)N2CCN(c3ccccc3)CC2)ccc1Cl
inactive: growth inhibition [1] -16.9% | growth inhibition [2] -14% | viability increase [3] -3.07% | viability [4] 95.1% | viability [5] 95.3% | inhibition [6] 0.17% | RAM network inhibition [7] 6.95%

Cc1ccc(Oc2ccccc2)c(NC=O)c1
inactive: growth inhibition [1] -2.02% | growth inhibition [2] 11.4% | viability increase [3] -3.07% | viability [4] 96.2% | viability [5] 90.4% | inhibition [6] -0.085% | RAM network inhibition [7] 1.17%

Cc1c(NC(=O)c2ccc3c(c2)OCO3)cccc1-c1nc2ncccc2o1
inactive: growth inhibition [1] -9.32% | growth inhibition [2] -13.2% | viability increase [3] -1.14% | viability [4] 102% | viability [5] 95.3% | inhibition [6] 2.48% | RAM network inhibition [7] 3.92%

CC1Cc2nc(SCC(=O)OCc3ccccc3)n(C)c(=O)c2S1 (configuration not stated)
inactive: growth inhibition [1] 5.29% | growth inhibition [2] 1.86% | viability increase [3] -3.06% | viability [4] 102% | viability [5] 93.8% | inhibition [6] 0.69% | RAM network inhibition [7] 6.68%

CCOC(=O)c1[nH]c(C)c(C(=O)OCC)c1C
inactive: growth inhibition [1] -9.48% | growth inhibition [2] 1.48% | viability increase [3] 2.18% | viability [4] 105% | viability [5] 97.5% | inhibition [6] 3.55% | RAM network inhibition [7] 4.06%

CC1(C)CC(=O)C2(CC3=C(CC(C)(C)CC3=O)O2)C(=O)C1
inactive: growth inhibition [1] -4.3% | growth inhibition [2] 0.72% | viability increase [3] 0.2% | viability [4] 94.7% | viability [5] 97.1% | inhibition [6] 1.96% | RAM network inhibition [7] 1.77%

CCOC(=O)N1CCN(c2nc(=S)n(-c3ccccc3)c(C)c2C(C)=O)CC1
inactive: growth inhibition [1] 14.8% | growth inhibition [2] 28.8% | viability increase [3] -1.09% | viability [4] 98.8% | viability [5] 101% | inhibition [6] 1.26% | RAM network inhibition [7] 2.67%

Cc1ccc(Nc2cc(C)nc3nc(C)nn23)c(C)c1
inactive: growth inhibition [1] -9.53% | growth inhibition [2] 8.84% | viability increase [3] -3.9% | viability [4] 95.1% | viability [5] 96.9% | inhibition [6] -0.02% | RAM network inhibition [7] -0.78%

O=C1CN(C(=O)COc2ccccc2)CCN1
inactive: growth inhibition [1] -14.3% | growth inhibition [2] -15.5% | viability increase [3] -1.4% | viability [4] 99.3% | viability [5] 96.8% | inhibition [6] 1.35% | RAM network inhibition [7] -0.43%

Brc1cccc(-c2nnc(SCc3ccon3)n2-c2ccccc2)c1
inactive: growth inhibition [1] -5.09% | growth inhibition [2] 3.47% | viability increase [3] -5.94% | viability [4] 92.3% | viability [5] 78.7% | inhibition [6] 1.46% | RAM network inhibition [7] 0.07%

O=C(NC1CCCc2ccccc21)c1cccnc1 (configuration not stated)
inactive: growth inhibition [1] -4.71% | growth inhibition [2] -1.41% | viability increase [3] -1.04% | viability [4] 91.4% | viability [5] 93% | inhibition [6] 1.98% | RAM network inhibition [7] 0.22%

CCOC(=O)C1CCCN(C(=O)Cn2nc(CC)n3c(cc4sccc43)c2=O)C1 (configuration not stated)
inactive: growth inhibition [1] -3.41% | growth inhibition [2] -9.06% | viability increase [3] -0.92% | viability [4] 105% | viability [5] 105% | inhibition [6] 1.33% | RAM network inhibition [7] 8.75%

CCOc1ccc(N(CC(=O)NC2CCCC2)S(=O)(=O)c2c(C)noc2C)cc1
inactive: growth inhibition [1] -12.7% | growth inhibition [2] -2.85% | viability increase [3] -2.27% | viability [4] 97.4% | viability [5] 94.9% | inhibition [6] 3.61% | RAM network inhibition [7] 8.02%

COc1ccc(Cc2nnc(SCC(=O)NC(C)c3ccccc3)o2)cc1 (configuration not stated)
inactive: growth inhibition [1] 2.93% | growth inhibition [2] -8.12% | viability increase [3] -1.25% | viability [4] 91.2% | viability [5] 86.8% | inhibition [6] 0.57% | RAM network inhibition [7] 4.19%

CCOC(=O)CSC(CC)C(=O)Nc1nnc(C(C)C)s1 (configuration not stated)
inactive: growth inhibition [1] 5.7% | growth inhibition [2] 9.58% | viability increase [3] -1.46% | viability [4] 94.6% | viability [5] 94.7% | inhibition [6] 1% | RAM network inhibition [7] 9.23%

COCCn1c(SCC(=O)N2CCN(c3ccccc3)CC2)nc2c(c1=O)SC(C)C2 (configuration not stated)
inactive: growth inhibition [1] 10.7% | growth inhibition [2] 10.7% | viability increase [3] -3.54% | viability [4] 103% | viability [5] 92.9% | inhibition [6] 1.65% | RAM network inhibition [7] 2.75%

O=C(c1ccc(CN2CCc3ccccc3C2)cc1)N1CCCCC1
inactive: growth inhibition [1] 4.87% | growth inhibition [2] 3.72% | viability increase [3] -2.43% | viability [4] 94.2% | viability [5] 93.9% | inhibition [6] 3.59% | RAM network inhibition [7] 4.9%

CC1=C(C(=O)N2CCOCC2)C(c2cccs2)NC(=O)N1 (configuration not stated)
inactive: growth inhibition [1] 1.45% | growth inhibition [2] -1.81% | viability increase [3] -0.8% | viability [4] 99.8% | viability [5] 99.9% | inhibition [6] 1.26% | RAM network inhibition [7] 3.01%

Cn1c(=O)c2c(nc(CN3CCN(CCO)CC3)n2Cc2ccccc2Cl)n(C)c1=O
inactive: growth inhibition [1] 4.8% | growth inhibition [2] -2.67% | viability increase [3] -3.91% | viability [4] 98.2% | viability [5] 96.2% | inhibition [6] 0.875% | RAM network inhibition [7] 4.94%

COc1ccc(NC(=O)C(c2ccc(C)cc2)N(C)C(=O)c2cnccn2)cc1 (configuration not stated)
inactive: growth inhibition [1] 1.81% | growth inhibition [2] 1.4% | viability increase [3] -1.03% | viability [4] 89.6% | viability [5] 95.6% | inhibition [6] -0.145% | RAM network inhibition [7] 0.06%

O=C1CCCC2=C1C(c1cn(-c3ccccc3)nc1-c1cccs1)c1c([nH]c(=O)[nH]c1=O)N2 (configuration not stated)
inactive: growth inhibition [1] -11.2% | growth inhibition [2] -27.7% | viability increase [3] 1.36% | viability [4] 106% | viability [5] 99.1% | inhibition [6] 0.32% | RAM network inhibition [7] 2.19%

CCOC(=O)N1CCC(NC(=O)C2CCN(Cc3nc(-c4ccc(CC)cc4)oc3C)CC2)CC1
inactive: growth inhibition [1] -8.25% | growth inhibition [2] -7.78% | viability increase [3] -1.2% | viability [4] 84.2% | viability [5] 85.9% | inhibition [6] 0.435% | RAM network inhibition [7] 0.29%

CC(=O)CCc1c(C)[nH]c2ccc(NC(C)=O)cc2c1=O
inactive: growth inhibition [1] 5.26% | growth inhibition [2] 8.18% | viability increase [3] -0.95% | viability [4] 100% | viability [5] 98% | inhibition [6] 0.77% | RAM network inhibition [7] 2.81%

CCC(=O)Nc1ccc(C(=O)n2nc(C)cc2C)cc1
inactive: growth inhibition [1] 15.8% | growth inhibition [2] 7.33% | viability increase [3] -2.24% | viability [4] 103% | viability [5] 98.9% | inhibition [6] 1.12% | RAM network inhibition [7] -0.72%

CCNc1nnc(-c2ccccc2OC)s1
inactive: growth inhibition [1] -2.37% | growth inhibition [2] 3.71% | viability increase [3] -0.41% | viability [4] 96% | viability [5] 103% | inhibition [6] -0.485% | RAM network inhibition [7] 5.21%

Cc1nc2ccccc2c2oc(C(=O)N3CCc4ccccc4C3)cc12
inactive: growth inhibition [1] -17.8% | growth inhibition [2] -23.5% | viability increase [3] -3.07% | viability [4] 73.1% | viability [5] 72.5% | inhibition [6] 1.98% | RAM network inhibition [7] 3.91%

Cc1ccc(NC(=O)CNS(=O)(=O)c2cccs2)cc1F
inactive: growth inhibition [1] -5.56% | growth inhibition [2] -17.9% | viability increase [3] 1.44% | viability [4] 100% | viability [5] 97.7% | inhibition [6] 0.01% | RAM network inhibition [7] -0.53%

c1cn2c(NC3CCCC3)c(-c3ccc(N4CCOCC4)cc3)nc2cn1
inactive: growth inhibition [1] -2.94% | growth inhibition [2] 7.59% | viability increase [3] -4.3% | viability [4] 88.8% | viability [5] 77.8% | inhibition [6] 1.78% | RAM network inhibition [7] 3.25%

CCOCCCNC(=O)C(c1ccc(C)cc1)N(Cc1ccc2c(c1)OCO2)C(=O)CNC(C)=O (configuration not stated)
inactive: growth inhibition [1] -8.64% | growth inhibition [2] 0.77% | viability increase [3] 0.84% | viability [4] 100% | viability [5] 102% | inhibition [6] 0.88% | RAM network inhibition [7] 2.3%

Cn1c2c(c(=O)n(C)c1=O)C1c3ccccc3OCC1C(C)(C)O2 (configuration not stated)
inactive: growth inhibition [1] -15.4% | growth inhibition [2] -19.5% | viability increase [3] -2.46% | viability [4] 98.7% | viability [5] 96.1% | inhibition [6] -0.05% | RAM network inhibition [7] 0.68%

O=C(O)CCC(=O)Nc1ccc(-c2nnc(-c3ccco3)o2)cc1
inactive: growth inhibition [1] -12.8% | growth inhibition [2] -4.63% | viability increase [3] -0.63% | viability [4] 102% | viability [5] 99.8% | inhibition [6] 1.61% | RAM network inhibition [7] 2.14%

CC1CN(Cc2nc3c(c(=O)n(C)c(=O)n3C)n2Cc2cccc(Cl)c2)CC(C)O1 (configuration not stated)
inactive: growth inhibition [1] -4.24% | growth inhibition [2] -9% | viability increase [3] -2.03% | viability [4] 100% | viability [5] 90.8% | inhibition [6] 0.74% | RAM network inhibition [7] 2.81%

CCOC(=O)N1CCN(C(=O)CSc2nnc(-c3cccs3)o2)CC1
inactive: growth inhibition [1] 0.955% | growth inhibition [2] 3.94% | viability increase [3] 0.87% | viability [4] 104% | viability [5] 108% | inhibition [6] 0.595% | RAM network inhibition [7] 1.07%

Cn1c(=O)c2cc(S(=O)(=O)NC(C(=O)Nc3cccnc3)c3ccccc3)ccc2n(C)c1=O (configuration not stated)
inactive: growth inhibition [1] -3.52% | growth inhibition [2] -1.8% | viability increase [3] -2.15% | viability [4] 99% | viability [5] 91.9% | inhibition [6] 1.96% | RAM network inhibition [7] 0.58%

O=C(NCCSCc1ccco1)c1ccc(CN2CCOCC2)cc1
inactive: growth inhibition [1] -10.4% | growth inhibition [2] -27% | viability increase [3] -1.57% | viability [4] 101% | viability [5] 99.7% | inhibition [6] 1.59% | RAM network inhibition [7] 2.06%

O=c1nc2n(c3sc4c(c13)CCC4)Cc1ccccc1-2
inactive: growth inhibition [1] -15.5% | growth inhibition [2] -9.3% | viability increase [3] -2.14% | viability [4] 94.2% | viability [5] 100% | inhibition [6] 1.48% | RAM network inhibition [7] 1.43%
